Data as given in ChEMBL document CHEMBL1926642, “Relevance of the C-5 position to schweinfurthin induced cytotoxicity” (2011).

How the values were obtained:
Format in all cases: functional
HCT-116 = assay: Growth inhibition of human HCT116 cells after 48 hrs by sulforhodamine B assay; conditions: HCT-116, 48 h
SN12C = assay: Growth inhibition of human SN12C cells after 48 hrs by sulforhodamine B assay
CCRF-CEM = assay: Growth inhibition of human CCRF-CEM cells after 48 hrs by sulforhodamine B assay
OVCAR-4 = assay: Growth inhibition of human OVCAR4 cells after 48 hrs by sulforhodamine B assay; conditions: OVCAR-4, 48 h
A498 = assay: Growth inhibition of human A498 cells after 48 hrs by sulforhodamine B assay; conditions: A498, 48 h
SF-539 = assay: Growth inhibition of human SF539 cells after 48 hrs by sulforhodamine B assay; conditions: SF-539, 48 h
LOX IMVI = assay: Growth inhibition of human LOXIMVI cells after 48 hrs by sulforhodamine B assay
SNB-19 = assay: Growth inhibition of human SNB19 cells after 48 hrs by sulforhodamine B assay; conditions: SNB-19, 48 h
NCI-H322M = assay: Growth inhibition of human NCI-H322M cells after 48 hrs by sulforhodamine B assay
NCI-H522 = assay: Growth inhibition of human NCI-H522 cells after 48 hrs by sulforhodamine B assay; conditions: NCI-H522, 48 h
SK-MEL-28 = assay: Growth inhibition of human SK-MEL-28 cells after 48 hrs by sulforhodamine B assay; conditions: SK-MEL-28, 48 h
OVCAR-3 = assay: Growth inhibition of human OVCAR3 cells after 48 hrs by sulforhodamine B assay; conditions: OVCAR-3, 48 h
MOLT-4 = assay: Growth inhibition of human MOLT4 cells after 48 hrs by sulforhodamine B assay; conditions: MOLT-4, 48 h
UACC-62 = assay: Growth inhibition of human UACC62 cells after 48 hrs by sulforhodamine B assay; conditions: UACC-62, 48 h
HCC 2998 = assay: Growth inhibition of human HCC2998 cells after 48 hrs by sulforhodamine B assay; conditions: HCC 2998, 48 h
HCT-15 = assay: Growth inhibition of human HCT15 cells after 48 hrs by sulforhodamine B assay; conditions: HCT-15, 48 h
SF-268 = assay: Growth inhibition of human SF268 cells after 48 hrs by sulforhodamine B assay; conditions: SF-268, 48 h
MDA-MB-231 = assay: Growth inhibition of human MDA-MB-231/ATCC cells after 48 hrs by sulforhodamine B assay; conditions: MDA-MB-231, 48 h
NCI-H23 = assay: Growth inhibition of human NCI-H23 cells after 48 hrs by sulforhodamine B assay; conditions: NCI-H23, 48 h
SK-MEL-2 = assay: Growth inhibition of human SK-MEL-2 cells after 48 hrs by sulforhodamine B assay; conditions: SK-MEL-2, 48 h
NCI-H226 = assay: Growth inhibition of human NCI-H226 cells after 48 hrs by sulforhodamine B assay; conditions: NCI-H226, 48 h
ACHN = assay: Growth inhibition of human ACHN cells after 48 hrs by sulforhodamine B assay
T47D = assay: Growth inhibition of human T47D cells after 48 hrs by sulforhodamine B assay
SK-OV-3 = assay: Growth inhibition of human SKOV3 cells after 48 hrs by sulforhodamine B assay; conditions: SK-OV-3, 48 h
Malme-3M = assay: Growth inhibition of human MALME-3M cells after 48 hrs by sulforhodamine B assay
HL-60(TB) = assay: Growth inhibition of human HL-60(TB) cells after 48 hrs by sulforhodamine B assay; conditions: HL-60, 48 h
Summary of the method: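 Run in the NCI 60 cell-line screen as the full 5-dose assay that follows initial single-dose testing; GI50 is read from the dose series.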

RPMI-8226 = assay: Growth inhibition of human RPMI8226 cells after 48 hrs by sulforhodamine B assay; conditions: RPMI-8226, 48 h
RXF 393 = assay: Growth inhibition of human RXF393 cells after 48 hrs by sulforhodamine B assay; conditions: RXF 393, 48 h
[1] = read-out: pLC50 (the source's name) (converted)

With `COc1cc(/C=C/c2cc3c(c(OC)c2)O[C@]2(C)CC[C@@H](O)C(C)(C)[C@H]2C3)cc(O)c1C/C=C(\C)CCC=C(C)C` the GI50 (HCT-116) was 3.24 µM, the LC50 (HCT-116) was 21.9 µM and the TGI (HCT-116; read-out: pTGI (converted)) was 9.77 µM. It also gave a GI50 (SN12C) of 5.89 µM, an LC50 (SN12C) of 28.8 µM and a TGI (SN12C; read-out: pTGI (converted)) of 13.2 µM. For the same compound, the GI50 (CCRF-CEM) was 1.41 µM, the LC50 (CCRF-CEM) was > 50.1 µM and the TGI (CCRF-CEM; read-out: pTGI (converted)) was 13.8 µM. For the same compound, the GI50 (OVCAR-4) was 5.75 µM, the LC50 (OVCAR-4) was 28.8 µM and the TGI (OVCAR-4; read-out: pTGI (converted)) was 12.9 µM. For the same compound, the GI50 (A498) was 1.82 µM, the LC50 (A498) was 21.9 µM and the TGI (A498; read-out: pTGI (converted)) was 8.32 µM. The GI50 (SF-539) was 0.155 µM, the LC50 (SF-539) was 7.59 µM and the TGI (SF-539; read-out: pTGI (converted)) was 1.1 µM. The GI50 (LOX IMVI) was 1.41 µM, the LC50 (LOX IMVI) was 15.8 µM and the TGI (LOX IMVI; read-out: pTGI (converted)) was 5.01 µM. The GI50 (SNB-19) was 3.89 µM, the LC50 (SNB-19) was 41.7 µM and the TGI (SNB-19; read-out: pTGI (converted)) was 14.1 µM. For the same compound, the GI50 (NCI-H322M) was 6.76 µM, the LC50 (NCI-H322M) was > 50.1 µM and the TGI (NCI-H322M; read-out: pTGI (converted)) was 18.6 µM. For the same compound, the GI50 (NCI-H522) was 4.47 µM, the LC50 (NCI-H522) was 32.4 µM and the TGI (NCI-H522; read-out: pTGI (converted)) was 12.3 µM. For the same compound, the GI50 (SK-MEL-28) was 4.27 µM, the CC50 (SK-MEL-28; [1]) was 22.9 µM and the TGI (SK-MEL-28; read-out: pTGI (converted)) was 10.7 µM. The GI50 (OVCAR-3) was 3.63 µM, the LC50 (OVCAR-3) was 23.4 µM and the TGI (OVCAR-3; read-out: pTGI (converted)) was 10.5 µM. It also gave a GI50 (MOLT-4) of 0.891 µM, an LC50 (MOLT-4) of 33.1 µM and a TGI (MOLT-4; read-out: pTGI (converted)) of 2.75 µM. The GI50 (UACC-62) was 1.07 µM, the LC50 (50% lethal concentration) (UACC-62) was 13.8 µM and the TGI (UACC-62; read-out: pTGI (converted)) was 3.8 µM. For the same compound, the GI50 (HCC 2998) was 1.7 µM, the LC50 (HCC 2998) was 22.4 µM and the TGI (HCC 2998; read-out: pTGI (converted)) was 10 µM. The GI50 (HCT-15) was 1.29 µM, the LC50 (HCT-15) was 17.8 µM and the TGI (HCT-15; read-out: pTGI (converted)) was 6.03 µM. The GI50 (SF-268) was 2.45 µM, the LC50 (SF-268) was 21.4 µM and the TGI (SF-268; read-out: pTGI (converted)) was 9.33 µM. The GI50 (MDA-MB-231) was 2.04 µM, the CC50 (MDA-MB-231; [1]) was 19.5 µM and the TGI (MDA-MB-231; read-out: pTGI (converted)) was 7.76 µM. For the same compound, the GI50 (NCI-H23) was 5.62 µM, the LC50 (NCI-H23) was 26.9 µM and the TGI (NCI-H23; read-out: pTGI (converted)) was 12.3 µM. For the same compound, the GI50 (SK-MEL-2) was 5.37 µM, the LC50 (SK-MEL-2) was 27.5 µM and the TGI (SK-MEL-2; read-out: pTGI (converted)) was 12 µM. It also gave a GI50 (NCI-H226) of 5.89 µM, an LC50 (NCI-H226) of 25.7 µM and a TGI (NCI-H226; read-out: pTGI (converted)) of 12.3 µM. For the same compound, the GI50 (ACHN) was 2.75 µM, the LC50 (ACHN) was 21.4 µM and the TGI (ACHN; read-out: pTGI (converted)) was 9.33 µM. It also gave a GI50 (T47D) of 2.29 µM, an LC50 (T47D) of 23.4 µM and a TGI (T47D; read-out: pTGI (converted)) of 9.12 µM. For the same compound, the GI50 (SK-OV-3) was 3.24 µM, the LC50 (SK-OV-3) was > 50.1 µM and the TGI (SK-OV-3; read-out: pTGI (converted)) was 18.2 µM. It also gave a GI50 (Malme-3M) of 5.13 µM, an LC50 (Malme-3M) of 36.3 µM and a TGI (Malme-3M; read-out: pTGI (converted)) of 13.5 µM. It also gave a GI50 (HL-60(TB)) of 1.51 µM, a CC50 (HL-60(TB); [1]) of 30.2 µM and a TGI (HL-60(TB); read-out: pTGI (converted)) of 6.61 µM. The GI50 (RPMI-8226) was 0.178 µM, the LC50 (RPMI-8226) was > 50.1 µM and the TGI (RPMI-8226; read-out: pTGI (converted)) was 1.55 µM. For the same compound, the GI50 (RXF 393) was 0.0891 µM, the LC50 (50% lethal concentration) (RXF 393) was 4.17 µM and the TGI (RXF 393; read-out: pTGI (converted)) was 0.302 µM.
